Series [1] can be described thus: Cytotoxicity against human HepG2 cells assessed as cell viability at 100 uM after 48 hrs by MTT assay. It is filed as cell-based. As to conditions: read-out: Activity. The method, boiled down:
(§1)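 J774 A.1 cells were grown in DMEM and HepG2 in MEM, each with 10% FBS, penicillin, streptomycin and 2 mM L-glutamine, at 37 °C in 5% CO2. Seeded at 1-5·10^4 cells/well with half-log diluted compounds, 1% DMSO final, for 48 h. MTT was added to 0.5 mg/mL final for 3-4 h, solubilized in 50% DMSO/50% EtOH, and read at 570 nm. Background came from Triton X-100 lysed wells, and viability was taken relative to untreated controls.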

Series [2] is described as follows: Cytotoxicity against mouse J774A1 cells assessed as cell viability at 100 uM after 48 hrs by MTT assay. It is filed as functional. Particulars: J774.A1, 48 h, read-out: Activity. The method in brief: as §1
A general note: Tetrazolium dyes change colour on reduction, which living cells bring about.

The subject of a further series is Hydroxyapatite. Put plainly: Binding affinity to bone mineral hydroxyapatite assessed as adsorbed level at 100 uM after 2 hrs by UV-spectrophotometric analysis. The method, boiled down:
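Duplicate 5 ml aliquots of 100 μM bisphosphonic acid in 50 mM Tris-HCl pH 7.5, stirred with 4 mg hydroxyapatite at 37 °C for 2 h. After centrifugation (10 min, 8000 rpm) and 0.22 μm filtration, supernatant absorbance was quantified against calibration lines.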

Series [3] has as its target Matrix metalloproteinase-14 (Homo sapiens, UniProt P50281). In words: Inhibition of MMP14 catalytic domain (unknown origin) using Mca-Pro-Leu-Gly-Leu-Dpa-Ala-Arg-NH2 as substrate incubated for 30 mins prior to substrate addition measured after 2 to 4 hrs by fluorometric assay. The method, boiled down:
(§2)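 Catalytic domains of MMP-8, MMP-9 or MMP-14 were preincubated 30 min at 25 °C with inhibitor (six concentrations, 0.1 nM–100 μM) in 50 mM Tris-HCl pH 7.5, 200 mM NaCl, 1 mM CaCl2, 1 μM ZnCl2, 0.05% Brij-35, 1% DMSO. Substrate was added to 2.5 μM final for 2–4 h at 37 °C, then acetic acid stop. Fluorescence read at 340/405 nm, in triplicate; IC50 fitted from percent inhibition.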

Series [4] addresses Matrix metalloproteinase-9 (Homo sapiens, UniProt P14780). In words: Inhibition of MMP9 catalytic domain (unknown origin) using Mca-Pro-Leu-Gly-Leu-Dpa-Ala-Arg-NH2 as substrate incubated for 30 mins prior to substrate addition measured after 2 to 4 hrs by fluorometric assay. The method, boiled down: as §2
A further series deals with Neutrophil collagenase (Homo sapiens, UniProt P22894). Put plainly: Inhibition of MMP8 catalytic domain (unknown origin) using Mca-Pro-Leu-Gly-Leu-Dpa-Ala-Arg-NH2 as substrate incubated for 30 mins prior to substrate addition measured after 2 to 4 hrs by fluorometric assay. The method in brief:
as §2

Series [5] addresses 72 kDa type IV collagenase (Homo sapiens, UniProt P08253). In words: Inhibition of APMA-activated recombinant human MMP2 using Mca-Pro-Leu-Gly-Leu-Dpa-Ala-Arg-NH2 as substrate incubated for 30 mins prior to substrate addition measured after 2 to 4 hrs by fluorometric assay. The method in brief:
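Human pro-MMP-2 was activated with 2 mM APMA for 1 h at 37 °C. Enzyme and inhibitor (six concentrations, 0.1 nM–100 μM) were preincubated 30 min at 25 °C in Tris-HCl pH 7.5 buffer with NaCl, CaCl2, ZnCl2, Brij-35 and 1% DMSO. Substrate was added to 2.5 μM final, run 2–4 h at 37 °C, and stopped with 3% acetic acid. Fluorescence read at ex 340/em 405 nm, in triplicate; IC50 from percent inhibition versus no-inhibitor controls.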

Where only a bound is given, the exact number is not on record here.

Chain of 72 kDa type IV collagenase (P08253 whole entry): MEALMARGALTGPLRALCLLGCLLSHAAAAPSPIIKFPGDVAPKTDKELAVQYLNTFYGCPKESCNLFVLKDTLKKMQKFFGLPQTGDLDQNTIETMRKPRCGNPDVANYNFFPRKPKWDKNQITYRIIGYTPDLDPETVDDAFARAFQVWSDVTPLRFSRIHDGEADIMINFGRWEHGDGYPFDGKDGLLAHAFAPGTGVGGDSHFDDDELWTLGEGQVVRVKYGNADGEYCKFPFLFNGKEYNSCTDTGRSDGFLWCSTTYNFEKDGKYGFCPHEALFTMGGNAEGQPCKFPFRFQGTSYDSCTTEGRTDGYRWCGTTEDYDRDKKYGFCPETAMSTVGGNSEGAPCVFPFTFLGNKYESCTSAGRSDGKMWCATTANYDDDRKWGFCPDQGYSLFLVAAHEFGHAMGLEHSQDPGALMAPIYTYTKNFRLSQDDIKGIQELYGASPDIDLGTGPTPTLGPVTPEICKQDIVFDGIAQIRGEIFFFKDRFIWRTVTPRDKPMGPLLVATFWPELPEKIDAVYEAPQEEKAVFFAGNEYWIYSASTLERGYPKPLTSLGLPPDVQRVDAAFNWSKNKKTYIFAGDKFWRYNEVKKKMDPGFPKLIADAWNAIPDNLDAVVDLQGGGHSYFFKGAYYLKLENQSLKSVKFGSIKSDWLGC
Chain of Neutrophil collagenase (P22894 whole entry, the tested form may be a part): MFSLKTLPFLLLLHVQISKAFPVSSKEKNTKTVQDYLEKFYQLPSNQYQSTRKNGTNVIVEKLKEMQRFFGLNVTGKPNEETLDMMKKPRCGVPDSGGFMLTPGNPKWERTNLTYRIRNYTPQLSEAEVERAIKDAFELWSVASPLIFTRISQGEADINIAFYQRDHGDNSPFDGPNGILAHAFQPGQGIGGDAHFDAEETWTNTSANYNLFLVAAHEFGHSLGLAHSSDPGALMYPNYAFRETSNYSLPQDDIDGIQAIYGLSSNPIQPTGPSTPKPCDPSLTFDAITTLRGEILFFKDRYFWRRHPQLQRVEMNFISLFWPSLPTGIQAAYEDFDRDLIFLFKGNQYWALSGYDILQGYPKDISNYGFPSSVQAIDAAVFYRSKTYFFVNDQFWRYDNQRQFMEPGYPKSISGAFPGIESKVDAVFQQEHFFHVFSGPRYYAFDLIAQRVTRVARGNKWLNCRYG
Chain of Matrix metalloproteinase-9 (P14780 whole entry, the tested form may be a part): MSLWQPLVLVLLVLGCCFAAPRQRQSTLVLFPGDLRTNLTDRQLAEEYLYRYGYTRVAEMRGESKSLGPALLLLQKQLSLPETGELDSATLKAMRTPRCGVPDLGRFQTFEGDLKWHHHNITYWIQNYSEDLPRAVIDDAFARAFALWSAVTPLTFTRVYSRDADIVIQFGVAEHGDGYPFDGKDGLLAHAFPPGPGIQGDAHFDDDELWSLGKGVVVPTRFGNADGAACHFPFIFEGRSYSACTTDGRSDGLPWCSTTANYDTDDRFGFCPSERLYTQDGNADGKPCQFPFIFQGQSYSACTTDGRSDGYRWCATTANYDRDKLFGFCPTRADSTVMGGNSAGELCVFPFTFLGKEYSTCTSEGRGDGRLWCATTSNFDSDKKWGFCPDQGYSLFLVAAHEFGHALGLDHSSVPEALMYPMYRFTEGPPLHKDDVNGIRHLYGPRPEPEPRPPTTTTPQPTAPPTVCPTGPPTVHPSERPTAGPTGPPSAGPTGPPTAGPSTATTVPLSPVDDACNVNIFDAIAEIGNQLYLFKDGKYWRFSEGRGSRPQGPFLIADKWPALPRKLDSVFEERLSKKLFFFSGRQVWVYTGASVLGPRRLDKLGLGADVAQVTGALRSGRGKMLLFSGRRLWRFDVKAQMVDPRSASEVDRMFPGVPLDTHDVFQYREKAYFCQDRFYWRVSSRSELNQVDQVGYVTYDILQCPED

`O=P(O)(O)C(Nc1ccc(Oc2ccc(Cl)cc2)cc1)P(=O)(O)O`: the viability at 48 h, 100 µM in series [1] is 87%. Also, the viability at 100 µM in series [2] is 73%. Also, the Activity in the series with Hydroxyapatite amounted to 52.1%. The IC50 in series [3] amounted to 76 µM; in series [4], 55 µM; on Neutrophil collagenase, 39.9 µM; in series [5] it was 2.1 µM.

Consider `O=P(O)(O)C(Nc1ccc(Cl)cc1Cl)P(=O)(O)O` [2,4-DICHLOROPHENYLAMINOMETHYLENEBISPHOSPHONIC ACID], for which, in series [1], the viability at 48 h, 100 µM stood at 73%. In addition, the viability at 100 µM in series [2] amounted to 59%. Further, the Activity in the series with Hydroxyapatite amounted to 56.8%. In addition, the IC50 (in series [3]; in series [4]; at Neutrophil collagenase; in series [5]) was more than 100 µM throughout.

For the compound `Cc1ccc(NC(P(=O)(O)O)P(=O)(O)O)cc1` [(P-TOLYLAMINO)METHYLENEDIPHOSPHONIC ACID], the viability at 48 h, 100 µM in series [1] was determined as 104%. Also, the viability at 100 µM in series [2] came out at 83%. In addition, in the series with Hydroxyapatite, the Activity turned out to be 23.9%. In addition, the IC50 in series [3] is more than 100 µM; in series [4], more than 100 µM; at Neutrophil collagenase, 36 µM; in series [5], more than 100 µM.

Usually IC50 stands for the concentration that inhibits the measured activity by half.
